From ChEMBL document CHEMBL3045637, “Highly variable insect control efficacy of Tephrosia vogelii chemotypes” (2012)
≈ marks a conversion by molar mass, not a printed value. Calls of active or inactive are those of the source. The rule behind the calls is not given here.

Experiments:
Callosobruchus maculatus [1] = assay: Insecticidal activity against adult Callosobruchus maculatus assessed mean survival fraction ratio at 10 ppm measured 72 hr post dose (reference value: 4.4 +/- 0.31 mean survival fraction); format: functional
Callosobruchus maculatus [2] = assay: Insecticidal activity against adult Callosobruchus maculatus assessed mean survival fraction ratio at 500 ppm measured 72 hr post dose (reference value: 4.4 +/- 0.31 mean survival fraction); format: functional
Callosobruchus maculatus [3] = assay: Insecticidal activity against adult Callosobruchus maculatus assessed reduction mean survival fraction measured 72 hr post dose (reference value: 4.4 +/- 0.31 mean survival fraction); format: functional
Callosobruchus maculatus [4] = assay: Insecticidal activity against adult Callosobruchus maculatus assessed mean survival fraction ratio at 100 ppm measured 72 hr post dose (reference value: 4.4 +/- 0.31 mean survival fraction); format: functional
Callosobruchus maculatus [5] = assay: Inhibition of oviposition in adult Callosobruchus maculatus grown on compound pre-treated cowpea seeds assessed as reduction in number of eggs at 10 to 500 ppm measured after 72 hr; format: functional, organism-based
Summary of the method: (§1)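 Compounds in acetone at 500, 100 and 10 ppm were coated onto cowpea seed by rotary evaporation (5 mL per 25 g) and air-dried 1 h. 5 g of treated seed went in a vial with 5 mated females, 2–3 days old, 5 replicates per treatment. Females were removed at 72 h and eggs counted. F1 emergence was counted from day 25 over two weeks. Means compared by ANOVA with SNK or LSD.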

Callosobruchus maculatus [6] = assay: Inhibition of F1 generation emergence in adult Callosobruchus maculatus grown on compound pre-treated cowpea seeds assessed as reduction in adult emergence at 10 to 500 ppm measured over 2 weeks from start of F1 emergence; format: functional, organism-based; summary of the method: as §1

Compound | Ratio (Callosobruchus maculatus [1]) | Ratio (Callosobruchus maculatus [2]) | LC50 (Callosobruchus maculatus [3]) [µg/mL] | Ratio (Callosobruchus maculatus [4]) | inhibition (Callosobruchus maculatus [5]) | inhibition (Callosobruchus maculatus [6])
COc1cc2c(cc1OC)[C@@H]1C(=O)c3c(O)cc4c(c3O[C@@H]1CO2)C=CC(C)(C)O4 [TOXICAROL] | 2.2 | 2.2 | < 10 | 2.2 | – | –
COc1cc2c(cc1OC)[C@@H]1C(=O)c3ccc4c(c3O[C@@H]1CO2)C=CC(C)(C)O4 [DEGUELIN] | 2.6 | 0.9 | < 10 | 1.4 | Active | Active
COc1cc2c(c3c1C(=O)C[C@@H](c1ccccc1)O3)C=CC(C)(C)O2 [OBOVATIN 5-METHYL ETHER] | 3.8 | 4.2 | – | 4.2 | – | –
COc1cc2c(cc1OC)[C@]1(O)C(=O)c3ccc4c(c3O[C@@H]1CO2)C1C(O4)C1(C)C (some centres undefined) [SARCOLOBINE] | 2 | 0.6 | < 10 | 1.4 | – | –
C=C(C)[C@H]1Cc2c(ccc3c2O[C@@H]2COc4cc(OC)c(OC)cc4[C@@H]2C3=O)O1 [ROTENONE] | 1 | 0.4 | < 10 | 0.7 | Active | Active
COc1cc2c(cc1OC)[C@]1(O)C(=O)c3ccc4c(c3O[C@@H]1CO2)C=CC(C)(C)O4 [TEPHROSIN] | 2.9 | 1.8 | 200 (≈ 487 µM) | 2.3 | Active | Active
